The values below come from article PMC8790780 (Chemistry (Weinheim an der Bergstrasse, Germany), 2021).

As usually defined, the IC50 is the concentration needed to halve the response being measured.

Structures are written as SMILES.

One assay has as its target Hsp90β (Homo sapiens, UniProt P08238). Nature of the assay: Fluorescence polarization. The assay is classed as binding. (Fluorescence polarisation rises when a labelled molecule tumbles more slowly, as on binding a larger partner.)
The target in the next assay is Hsp90α (Homo sapiens, UniProt P07900). Nature of the assay: Fluorescence polarization. The assay is classed as binding.
Another assay relates to HT29 cells. Nature of the assay: Cell viability assay. The settings on record: Homo sapiens, HT-29, 72 h, read-out: HT29 [IC50 in μM]. Type of assay: cell-based.
A further assay has as its system NCI-H1299 cells. Nature of the assay: Cell viability assay. The assay is classed as cell-based. The settings on record: Homo sapiens, NCI-H1299, 72 h, read-out: NCI—H1299 [IC50 in μM].
Assay [1] has as its system Hsp90 client proteins in HT-29 cell line. Description: Western blot analysis of client proteins in HT-29 cell lysates. The settings on record: HT-29, 24 h, 5-50 μM. The assay is classed as cell-based, human. The gist of the method:
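HT29 cells grown in RPMI with 10% FBS and 1% Pen-Strep. At ~70% confluence they were treated for 24 h with test compound (5, 10, 20, 30, 40, 50 μM) or GDA 500 nM. Cells were lysed in RIPA with protease/phosphatase inhibitors and spun 12,000g for 25 min at 4°C. BCA-normalized protein was run on 10% SDS-PAGE, transferred to PVDF, and detected with specific antibodies, HRP secondary and chemiluminescence.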
On the technique in general: A western blot detects proteins with antibodies after separation by electrophoresis.

Hsp90β, sequence (P08238 whole entry): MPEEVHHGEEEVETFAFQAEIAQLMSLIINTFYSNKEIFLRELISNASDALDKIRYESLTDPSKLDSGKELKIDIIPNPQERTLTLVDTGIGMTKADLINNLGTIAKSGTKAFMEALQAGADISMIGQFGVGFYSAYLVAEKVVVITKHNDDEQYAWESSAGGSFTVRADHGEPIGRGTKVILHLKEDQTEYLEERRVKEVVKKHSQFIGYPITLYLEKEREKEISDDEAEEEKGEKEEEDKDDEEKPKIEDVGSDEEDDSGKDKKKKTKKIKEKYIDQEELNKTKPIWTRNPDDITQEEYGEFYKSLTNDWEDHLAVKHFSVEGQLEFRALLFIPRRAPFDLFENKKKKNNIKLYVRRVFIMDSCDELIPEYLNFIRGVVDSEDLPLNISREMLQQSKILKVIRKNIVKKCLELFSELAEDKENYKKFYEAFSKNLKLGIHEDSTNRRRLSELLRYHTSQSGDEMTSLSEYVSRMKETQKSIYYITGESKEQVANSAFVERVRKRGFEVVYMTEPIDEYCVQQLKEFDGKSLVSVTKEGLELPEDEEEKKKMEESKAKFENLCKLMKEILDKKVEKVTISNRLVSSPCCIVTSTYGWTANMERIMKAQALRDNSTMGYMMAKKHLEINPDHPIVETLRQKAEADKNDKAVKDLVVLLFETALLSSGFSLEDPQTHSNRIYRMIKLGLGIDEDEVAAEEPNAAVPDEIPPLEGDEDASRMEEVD

With `CC(C)c1cc(C(=O)N2Cc3ccccc3C2)c(O)c2ccoc12` [Compound 5, (4-Hydroxy-7-isopropylbenzofuran-5-yl)(isoindolin-2-yl) methanone], at Hsp90β, the IC50 came to 270 ± 90 nM and the “selectivity for Hsp90β versus Hsp90α” value was ~ 370 fold. The Selectivity on Hsp90β (Hsp90β versus Hsp90α, from FP IC50 values) is given as over 370. This compound gave an IC50 at Hsp90α of over 100 µM. Also, the “binding affinity for Hsp90α (in words)” value on Hsp90α (FP assay, SAR discussion) was “no measurable affinity”. In addition, the IC50 in the assay with HT29 cells was determined as 18.8 ± 2.6 µM. In the assay with NCI-H1299 cells, the half-inhibitory concentration (IC50) is 17.5 ± 0.42 µM. Besides, in assay [1], the Erk5 total level result is “decreased at higher concentrations”, the Her-2 total level entry is “decreased at higher concentrations”, the Hsp70 level result is on record as “appear to be induced” and the “survivin protein expression level (Hsp90α-dependent client)” value was “remained unaffected until higher concentrations”. In assay [1] (dose dependent), the “Akt protein level (Hsp90β-dependent client)” value is listed as “induced the degradation” and the “CDK4 protein level (Hsp90β-dependent client)” value is on record as “induced the degradation”.
